Activity calls are given as the source filed them. The calls are words filed in the database; no cut-off is given here.
Experiments:
HUVEC = assay: Cytotoxicity against HUVEC cells after 48 hrs by WST8 assay; format: functional, cell-based; settings: Homo sapiens
How it was run: (§1)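 WST-8 viability after 48 h exposure to a concentration series. Plating was 1 × 10^4 or 5 × 10^3 cells per well. HeLa and HuH-7 were grown in DMEM and HCT116 in RPMI 1640, each with 10% FBS. HUVEC were grown in endothelial cell growth medium. Kit reagent was added for 30–180 min at 37 °C, then absorbance was read at 450 nm. Doxorubicin was the positive control.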

[1] = Cytotoxicity against human HCT116 cells after 48 hrs by WST8 assay; format: functional, cell-based; settings: HCT-116, 48 h; how it was run: as §1
HeLa [2] = assay: Cytotoxicity against human HeLa cells after 48 hrs by WST8 assay; format: functional, cell-based; how it was run: as §1
[3] = Cytotoxicity against human HuH7 cells after 48 hrs by WST8 assay; format: functional, cell-based; settings: Huh-7, 48 h; how it was run: as §1
HeLa [4] = assay: Induction of ROS generation in human HeLa cells at 1 uM after 3 hrs by CM-H2DCFDA dye based assay; format: functional, cell-based
How it was run: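 HeLa cells were treated with agent over 0–10 μM; the methods give 1 h and the figure legend gives 3 h. Cells were then loaded with 10 μM CM-H2DCFDA for 20 min at 37 °C and washed. DCF fluorescence was read on a plate reader at ex 490/em 535 nm, n = 3.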

HeLa [5] = assay: Cytotoxicity against human HeLa cells assessed as reduction in cell viability at 10 to 30 uM in presence of 10 mM NAC after 48 hrs by WST8 assay; format: functional, cell-based
How it was run: (§2)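 HeLa cells were exposed to 0–30 μM agent for 48 h, with or without 10 mM N-acetylcysteine as ROS scavenger. Viability was then read by WST-8 (tetrazolium reduction, absorbance 450 nm). Data are mean ± SD, n = 3.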

HeLa [6] = assay: Induction of cell death in human HeLa cells at 10 uM after 1 hr
HeLa [7] = assay: Induction of apoptosis in human HeLa cells assessed as DNA fragmentation at 4 uM after 48 hrs by TUNEL assay; format: functional, cell-based
How it was run: (§3)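 HeLa cells were plated at 2.5 × 10^4 per chamber-slide well and exposed for 48 h at 37 °C. Doses were 4.0 μM test agent or 0.2 μM doxorubicin (positive control). DNA fragmentation was detected by TUNEL (ApopTag Red) under fluorescence microscopy. Apoptotic cells were counted among ≥200 cells per condition, as mean ± SD of three independent experiments.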

HeLa [8] = assay: Cytotoxicity against human HeLa cells assessed as reduction in cell viability in presence of 10 mM NAC after 48 hrs by WST8 assay; format: functional, cell-based; how it was run: as §2
HeLa [9] = assay: Induction of apoptosis in human HeLa cells assessed as DNA fragmentation at 0.2 uM after 48 hrs by TUNEL assay; format: functional, cell-based; how it was run: as §3
HeLa [10] = assay: Induction of ROS generation in human HeLa cells at 10 to 60 uM after 3 hrs by CM-H2DCFDA dye based assay; format: functional, cell-based

Compound | IC50 (HUVEC) [µM] | IC50 [1] [µM] | IC50 (HeLa [2]) [µM] | IC50 [3] [µM] | Activity (HeLa [4]) | Activity (HeLa [5]) | Activity (HeLa [6]) | Activity (HeLa [7]) | Activity (HeLa [8]) | Activity (HeLa [9]) | Activity (HeLa [10])
CC(=O)Cc1c(C)c(O)c2c(c1O)C(=O)CCC2O (stereo unspecified) | 5.8 | > 30 | > 30 | > 30 | – | – | – | – | – | – | –
CC(=O)Cc1c(C)c(O)c2c(c1O)C(=O)CCC2=O | 1.8 | 1.1 | 4 | 1.9 | Active | inactive | Active | Active | – | – | –
COc1cc(O)c2c(c1O)C(=O)[C@@H](CC(C)=O)[C@H](C)C2=O | 7.7 | 15.4 | 7.9 | 10.8 | – | – | – | – | – | – | –
COc1cc(O)c2c(c1O)[C@H](O)[C@@H]1C[C@](C)(O)OC[C@@H]1C2=O | 13.1 | > 30 | > 30 | 27 | – | – | – | – | – | – | –
CC/C(=C(\c1ccccc1)c1ccc(OCCN(C)C)cc1)c1ccccc1 | – | – | – | – | – | – | – | – | Active | – | –
COC1=CC(=O)c2c(O)c(C)c(CC(C)=O)c(O)c2C1=O [JAVANICIN] | 2.3 | 5.5 | 9 | 6.7 | – | – | – | – | – | – | –
COc1cccc2c1C(=O)c1c(O)c3c(c(O)c1C2=O)C[C@@](O)(C(=O)CO)C[C@@H]3O[C@H]1C[C@H](N)[C@H](O)[C@H](C)O1 [DOXORUBICIN] | 0.4 | 0.25 | 0.22 | 0.22 | – | – | – | – | – | Active | –
CC1=CC(=O)c2ccccc2C1=O | – | – | – | – | – | – | – | – | – | – | Active

Source: ChEMBL document CHEMBL3351391, “Bioactive dihydronaphthoquinone derivatives from Fusarium solani” (J Nat Prod, 2014)
